According to ChEMBL document CHEMBL4007439, “Design, Synthesis, and Evaluation of a Novel Series of Oxadiazine Gamma Secretase Modulators for Familial Alzheimer's Disease” (J Med Chem, 2017):
In brackets after ≈: the same amount, converted by molar mass.

Columns and labels:
[1] = system: Cynomolgus monkey; experiment: AUClast in Cynomolgus monkey at 10 mg/kg, po; type: ADME, organism-based, Macaca fascicularis; design: dose 10 mg/kg, route oral, time 0 - last; conditions: in vivo
How it was run: (§1)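 Oral dosing; AUC and Cmax taken from the p.o. administration; bioavailability (%F) calculated from p.o. and i.v. data.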

[2] = system: Rattus norvegicus; experiment: Increase in amyloid beta 37 levels in rat brain at 30 mg/kg, po measured at 6 hrs post dose by ELISA relative to control; type: functional
How it was run: (§2)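 Single oral dose of 30 mg/kg; brain (mouse, rat) and rat CSF Aβ42 and Aβ37 measured 6 h post-dose, expressed relative to vehicle; total and free brain drug levels and brain:plasma ratio taken at the same time.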

[3] = Cmax in Cynomolgus monkey at 10 mg/kg, po; type: ADME, organism-based, Macaca fascicularis; design: dose 10 mg/kg, route oral; conditions: in vivo; how it was run: as §1
[4] = Half life in Cynomolgus monkey at 1 mg/kg, iv; type: ADME, organism-based, Macaca fascicularis; conditions: in vivo
How it was run: (§3)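 Intravenous dosing at 1 mg/kg; half-life, steady-state volume of distribution and clearance derived from the i.v. administration.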

[5] = Volume of distribution at steady state in Cynomolgus monkey at 1 mg/kg, iv; type: ADME, organism-based, Macaca fascicularis; conditions: in vivo, read-out: Vdss; how it was run: as §3
[6] = system: Rattus norvegicus; experiment: Reduction in amyloid beta 42 levels in rat brain at 30 mg/kg, po measured at 6 hrs post dose by ELISA; type: functional; how it was run: as §2
[7] = system: Brain; experiment: Unbound drug level in mouse brain at 30 mg/kg, po measured at 6 hrs post dose; type: ADME, organism-based; conditions: in vivo; how it was run: as §2
[8] = Total drug level in rat brain at 30 mg/kg, po measured at 6 hrs post dose; type: ADME, organism-based; conditions: read-out: Drug uptake; how it was run: as §2
[9] = system: TK6; experiment: Genotoxicity in p53-competent human TK6 cells in presence of S9 fraction by GADD45alpha GFP reporter assay; type: toxicity, cell-based
How it was run: (§4)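 GreenScreen GADD45alpha-GFP reporter assay in human cells, run externally.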

[10] = target: Cytochrome P450 2C19 (Homo sapiens, UniProt P33261); experiment: Inhibition of CYP2C19 (unknown origin); type: ADME
Cytochrome P450 2C19, sequence (P33261 whole entry): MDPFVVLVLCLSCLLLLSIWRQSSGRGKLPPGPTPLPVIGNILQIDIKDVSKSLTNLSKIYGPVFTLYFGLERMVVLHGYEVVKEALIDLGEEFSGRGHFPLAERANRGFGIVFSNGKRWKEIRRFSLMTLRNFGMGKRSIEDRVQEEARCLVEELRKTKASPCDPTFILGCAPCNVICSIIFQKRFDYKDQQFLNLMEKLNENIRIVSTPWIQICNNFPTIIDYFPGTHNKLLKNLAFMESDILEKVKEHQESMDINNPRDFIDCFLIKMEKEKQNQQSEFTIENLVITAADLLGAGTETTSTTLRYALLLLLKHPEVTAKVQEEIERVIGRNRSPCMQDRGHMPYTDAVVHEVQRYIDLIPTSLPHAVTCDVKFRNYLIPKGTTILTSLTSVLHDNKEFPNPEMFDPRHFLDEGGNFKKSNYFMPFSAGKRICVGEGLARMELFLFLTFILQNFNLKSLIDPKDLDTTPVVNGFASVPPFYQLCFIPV

[11] = Oral bioavailability in Wistar rat at 10 mg/kg; type: ADME, organism-based; conditions: in vivo; how it was run: as §1
[12] = AUClast in Wistar rat at 10 mg/kg, po; type: ADME, organism-based; design: dose 10 mg/kg, route oral, time 0 - last; conditions: in vivo; how it was run: as §1
[13] = target: Cytochrome P450 2D6 (Homo sapiens, UniProt P10635); experiment: Inhibition of CYP2D6 (unknown origin); type: ADME
Cytochrome P450 2D6, sequence (P10635 whole entry): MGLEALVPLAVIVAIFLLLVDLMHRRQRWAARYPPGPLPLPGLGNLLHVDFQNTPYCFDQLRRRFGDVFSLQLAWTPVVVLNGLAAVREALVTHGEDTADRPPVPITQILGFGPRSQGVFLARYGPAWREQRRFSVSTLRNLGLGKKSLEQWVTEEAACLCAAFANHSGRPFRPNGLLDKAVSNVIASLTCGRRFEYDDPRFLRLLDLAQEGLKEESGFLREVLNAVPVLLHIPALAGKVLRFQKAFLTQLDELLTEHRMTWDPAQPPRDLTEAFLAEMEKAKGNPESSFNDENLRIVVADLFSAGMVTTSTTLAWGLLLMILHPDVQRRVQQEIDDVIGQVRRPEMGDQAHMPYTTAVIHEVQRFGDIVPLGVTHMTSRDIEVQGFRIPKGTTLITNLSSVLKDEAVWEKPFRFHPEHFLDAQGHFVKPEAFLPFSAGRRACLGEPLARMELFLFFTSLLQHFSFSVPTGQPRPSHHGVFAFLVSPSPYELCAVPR

[14] = system: Mus musculus; experiment: Increase in amyloid beta 37 levels in mouse brain at 30 mg/kg, po measured at 6 hrs post dose by ELISA relative to control; type: functional; how it was run: as §2
[15] = Modulation of gamma-secretase in human H4 cells expressing human APP751 assessed as inhibition of amyloid beta 42 production incubated overnight by sandwich ELISA; type: cell-based; conditions: Homo sapiens
How it was run: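 Aβ42 EC50 in H4 cells overexpressing WT human APP751; each value is the average of n > 2 assays, each run in duplicate.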

[16] = system: Mus musculus; experiment: Reduction in amyloid beta 42 levels in mouse brain at 30 mg/kg, po measured at 6 hrs post dose by ELISA; type: functional; how it was run: as §2
[17] = target: Cytochrome P450 2C9 (Homo sapiens, UniProt P11712); experiment: Inhibition of CYP2C9 (unknown origin); type: ADME
Cytochrome P450 2C9, sequence (P11712 whole entry): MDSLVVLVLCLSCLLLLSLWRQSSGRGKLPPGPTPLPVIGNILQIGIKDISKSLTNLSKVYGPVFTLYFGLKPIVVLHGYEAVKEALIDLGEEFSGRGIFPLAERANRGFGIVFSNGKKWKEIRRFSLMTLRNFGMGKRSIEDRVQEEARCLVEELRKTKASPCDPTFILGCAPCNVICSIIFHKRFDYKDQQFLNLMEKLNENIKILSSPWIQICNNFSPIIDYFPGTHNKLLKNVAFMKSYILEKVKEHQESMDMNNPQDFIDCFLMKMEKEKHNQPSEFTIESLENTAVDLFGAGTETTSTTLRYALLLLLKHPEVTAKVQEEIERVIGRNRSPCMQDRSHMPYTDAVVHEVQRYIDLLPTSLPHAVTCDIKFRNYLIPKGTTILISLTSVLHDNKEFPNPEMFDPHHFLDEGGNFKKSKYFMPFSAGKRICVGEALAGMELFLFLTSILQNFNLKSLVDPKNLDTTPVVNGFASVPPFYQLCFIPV

[18] = system: Mus musculus; experiment: Increase in amyloid beta 37 levels in mouse brain at 30 mg/kg, po measured at 0.5 to 24 hrs post dose by ELISA relative to control
[19] = Cmax in Wistar rat at 10 mg/kg, po; type: ADME, organism-based; design: dose 10 mg/kg, route oral; conditions: in vivo; how it was run: as §1
[20] = target: T1, Cytochrome P450 3A4 (Homo sapiens, UniProt P08684); experiment: Inhibition of CYP3A4 (unknown origin); type: ADME
T1 sequence (P08684 whole entry): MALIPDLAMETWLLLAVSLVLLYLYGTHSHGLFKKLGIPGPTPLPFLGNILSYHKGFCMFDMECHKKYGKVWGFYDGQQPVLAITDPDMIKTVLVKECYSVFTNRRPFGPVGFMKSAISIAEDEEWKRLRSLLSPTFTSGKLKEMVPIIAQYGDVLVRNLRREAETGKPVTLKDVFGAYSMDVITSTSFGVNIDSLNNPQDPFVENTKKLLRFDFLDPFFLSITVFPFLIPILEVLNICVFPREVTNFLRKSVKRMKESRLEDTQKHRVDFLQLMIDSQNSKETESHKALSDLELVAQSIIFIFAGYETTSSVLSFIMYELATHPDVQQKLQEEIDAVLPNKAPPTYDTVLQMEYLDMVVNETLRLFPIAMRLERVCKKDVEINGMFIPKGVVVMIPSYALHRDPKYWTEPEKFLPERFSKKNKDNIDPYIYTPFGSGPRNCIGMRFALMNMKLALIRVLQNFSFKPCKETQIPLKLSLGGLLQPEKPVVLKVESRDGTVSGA

[21] = system: Rattus norvegicus; experiment: Reduction in amyloid beta 42 levels in rat CSF at 30 mg/kg, po measured at 6 hrs post dose by ELISA; type: functional; how it was run: as §2
[22] = Ratio of drug level in brain to plasma in mouse at 30 mg/kg, po measured at 6 hrs post dose; type: ADME, organism-based; conditions: read-out: BPR; how it was run: as §2
[23] = Cytotoxicity against human HepG2 cells assessed as reduction in cell viability by measuring ATP; conditions: read-out: TC50 (the source's name)
[24] = system: Mus musculus; experiment: Decrease in amyloid beta 42 in mouse brain at 30 mg/kg, po administered as single dose after 0.5 to 24 hrs; type: functional
[25] = target: T1, Cytochrome P450 3A4; experiment: Time dependent inhibition of CYP3A4 (unknown origin) at 5 to 25 uM; type: ADME
[26] = system: Brain; experiment: Unbound drug level in rat brain at 30 mg/kg, po measured at 6 hrs post dose; type: ADME, organism-based; conditions: in vivo; how it was run: as §2
[27] = Total drug level in mouse brain at 30 mg/kg, po measured at 6 hrs post dose; type: ADME, organism-based; conditions: read-out: Drug uptake; how it was run: as §2
[28] = Efflux ratio of permeability in human Caco2 cells; type: ADME, cell-based; conditions: Caco-2
How it was run: (§5)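 Caco-2 monolayer assay; apical-to-basolateral permeability (cm/s) and efflux ratio used to judge P-gp efflux potential.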

[29] = system: Rattus norvegicus; experiment: Increase in amyloid beta 37 levels in rat CSF at 30 mg/kg, po measured at 6 hrs post dose by ELISA relative to control; type: functional; how it was run: as §2
[30] = system: TK6; experiment: Genotoxicity in p53-competent human TK6 cells in absence of S9 fraction by GADD45alpha GFP reporter assay; type: toxicity, cell-based; how it was run: as §4
[31] = Volume of distribution at steady state in Wistar rat at 1 mg/kg, iv; type: ADME, organism-based; conditions: in vivo, read-out: Vdss; how it was run: as §3
[32] = Half life in Wistar rat at 1 mg/kg, iv; type: ADME, organism-based; conditions: in vivo; how it was run: as §3
[33] = target: Voltage-gated inwardly rectifying potassium channel KCNH2 (Homo sapiens, UniProt Q12809); experiment: Inhibition of human ERG by patch clamp assay
Voltage-gated inwardly rectifying potassium channel KCNH2, sequence (Q12809 whole entry): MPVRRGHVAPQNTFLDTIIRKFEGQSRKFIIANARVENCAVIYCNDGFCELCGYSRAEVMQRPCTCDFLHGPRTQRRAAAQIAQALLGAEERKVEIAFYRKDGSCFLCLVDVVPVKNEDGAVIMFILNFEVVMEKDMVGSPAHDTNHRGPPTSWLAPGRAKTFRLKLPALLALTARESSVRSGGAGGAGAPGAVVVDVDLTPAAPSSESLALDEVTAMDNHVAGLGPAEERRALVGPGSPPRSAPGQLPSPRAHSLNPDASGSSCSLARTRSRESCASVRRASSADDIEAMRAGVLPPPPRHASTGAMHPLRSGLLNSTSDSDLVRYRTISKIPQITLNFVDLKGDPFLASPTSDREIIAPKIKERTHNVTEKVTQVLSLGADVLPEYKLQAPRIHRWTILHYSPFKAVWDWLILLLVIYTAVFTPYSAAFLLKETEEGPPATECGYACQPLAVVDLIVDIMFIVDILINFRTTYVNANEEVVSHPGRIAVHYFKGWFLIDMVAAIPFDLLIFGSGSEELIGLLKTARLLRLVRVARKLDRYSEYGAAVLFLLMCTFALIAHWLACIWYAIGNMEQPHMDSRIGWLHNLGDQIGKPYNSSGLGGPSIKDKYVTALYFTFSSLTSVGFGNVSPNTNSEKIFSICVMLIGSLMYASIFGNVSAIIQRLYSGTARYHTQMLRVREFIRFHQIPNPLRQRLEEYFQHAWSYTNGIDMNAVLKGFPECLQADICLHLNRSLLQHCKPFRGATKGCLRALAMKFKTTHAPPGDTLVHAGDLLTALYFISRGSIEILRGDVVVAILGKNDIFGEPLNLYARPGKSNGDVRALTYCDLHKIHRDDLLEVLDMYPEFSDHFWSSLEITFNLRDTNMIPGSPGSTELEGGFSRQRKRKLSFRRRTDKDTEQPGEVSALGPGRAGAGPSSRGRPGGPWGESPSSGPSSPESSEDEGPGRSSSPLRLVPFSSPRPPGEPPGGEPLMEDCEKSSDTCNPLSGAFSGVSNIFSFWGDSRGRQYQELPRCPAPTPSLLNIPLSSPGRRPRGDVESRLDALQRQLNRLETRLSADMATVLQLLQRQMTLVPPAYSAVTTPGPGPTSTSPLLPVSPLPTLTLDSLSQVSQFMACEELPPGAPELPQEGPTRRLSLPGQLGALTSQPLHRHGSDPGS
How it was run: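 Functional patch clamp assay of hERG current; IC50 derived.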

[34] = system: Cynomolgus monkey; experiment: Oral bioavailability in Cynomolgus monkey at 10 mg/kg; type: ADME, organism-based, Macaca fascicularis; conditions: in vivo; how it was run: as §1
[35] = target: T2, Cytochrome P450 1A2 (Homo sapiens, UniProt P05177); experiment: Inhibition of CYP1A2 (unknown origin); type: ADME
T2 sequence (P05177 whole entry): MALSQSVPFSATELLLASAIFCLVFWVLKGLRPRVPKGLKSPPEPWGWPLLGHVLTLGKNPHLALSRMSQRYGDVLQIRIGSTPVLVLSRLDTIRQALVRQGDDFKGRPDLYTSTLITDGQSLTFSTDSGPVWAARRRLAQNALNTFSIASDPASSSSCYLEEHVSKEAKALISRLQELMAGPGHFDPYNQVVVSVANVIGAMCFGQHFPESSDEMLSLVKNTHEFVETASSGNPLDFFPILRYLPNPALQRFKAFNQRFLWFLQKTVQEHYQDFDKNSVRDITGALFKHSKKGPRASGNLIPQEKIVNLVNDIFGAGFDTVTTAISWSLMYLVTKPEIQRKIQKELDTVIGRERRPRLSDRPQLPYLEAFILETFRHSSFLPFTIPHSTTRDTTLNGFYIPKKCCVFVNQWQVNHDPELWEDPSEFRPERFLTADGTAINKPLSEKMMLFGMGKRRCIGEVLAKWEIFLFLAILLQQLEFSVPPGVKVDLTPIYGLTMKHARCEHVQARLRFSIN

[36] = target: T3, Cytochrome P450 2C8 (Homo sapiens, UniProt P10632); experiment: Inhibition of CYP2C8 (unknown origin); type: ADME
T3 sequence (P10632 whole entry): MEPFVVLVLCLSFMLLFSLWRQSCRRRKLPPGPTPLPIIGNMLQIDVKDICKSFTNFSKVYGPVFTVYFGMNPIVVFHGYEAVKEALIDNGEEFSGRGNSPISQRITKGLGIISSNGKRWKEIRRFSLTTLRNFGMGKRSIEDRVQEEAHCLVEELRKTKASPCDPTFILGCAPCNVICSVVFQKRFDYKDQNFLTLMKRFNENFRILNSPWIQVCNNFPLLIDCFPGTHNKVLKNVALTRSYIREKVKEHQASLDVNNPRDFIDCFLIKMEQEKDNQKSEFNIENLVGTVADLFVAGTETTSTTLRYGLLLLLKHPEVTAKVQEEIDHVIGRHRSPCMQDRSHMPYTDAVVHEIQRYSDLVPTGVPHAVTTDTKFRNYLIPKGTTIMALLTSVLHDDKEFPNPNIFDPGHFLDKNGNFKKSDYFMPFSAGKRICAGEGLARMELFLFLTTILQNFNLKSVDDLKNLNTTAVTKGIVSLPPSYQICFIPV

[37] = Unbound intrinsic clearance in rat hepatocytes; type: ADME, cell-based, Hepatocyte
[38] = Permeability from apical to basolateral side in human Caco2 cells; type: ADME, cell-based; conditions: Caco-2, read-out: permeability; how it was run: as §5
[39] = Clearance in Wistar rat at 1 mg/kg, iv; type: ADME, organism-based; conditions: in vivo; how it was run: as §3
[40] = system: Mus musculus; experiment: Decrease in amyloid beta 42 AUC(1 to 24 hrs) in mouse brain at 30 mg/kg, po administered as single dose after 0.5 to 24 hrs; type: functional
[41] = Aqueous solubility of compound in phosphate buffer at pH 7.4 after 90 mins; type: physicochemical
How it was run: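 Kinetic solubility method in pH 7.4 phosphate buffer, incubated 90 min at room temperature.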

## COc1nc(C2=NOC[C@H](c3cc4ccccc4o3)N2)ccc1-n1cnc(C)c1
[1]
  AUClast: 8.1 µM·h
[2]
  fold change (FC): 2.5
[3]
  Cmax: 11 µM
[4]
  half-life: 1.5 h
[5]
  Vd: 0.9 L/kg
[6]
  inhibition in vivo at 30 mg/kg: 30%
[7]
  Drug uptake(free): 427 nM
[8]
  concentration at 6 h: 13.7 µM
[9]
  Activity: Non-Toxic
[10]
  IC50: 17 µM
[11]
  bioavailability: 93%
[12]
  AUC(0-t): 67.8 µM·h
[13]
  IC50: 2 µM
[14]
  fold change (FC): 3.2
[15]
  EC50: 0.035 µM
[16]
  inhibition in vivo at 30 mg/kg: 43%
[17]
  IC50: 8 µM
[18]
  fold change (FC): 3.1
[19]
  Cmax: 7.3 µM
[20]
  IC50: 25 µM
[21]
  inhibition in vivo at 30 mg/kg: 58%
[22]
  Kp at 6 h: 1.5
[23]
  CC50: > 72 µM
[24]
  Imax: 45%
[25]
  TDI: Not Active
[26]
  Drug uptake(free): 156 nM
[27]
  concentration at 6 h: 29.8 to 30 µM
[28]
  efflux ratio: 1.1
[29]
  fold change (FC): 20
[30]
  Activity: Non-Toxic
[31]
  Vd: 1 L/kg
[32]
  half-life: 2.2 h
[33]
  IC50: 15 µM
[34]
  F: 136%
[35]
  IC50: 3 µM
[36]
  IC50: > 25 µM
[37]
  CL free: 84 mL/min/kg
[38]
  Papp A→B: 10 ×10⁻⁶ cm/s
[39]
  clearance: 5.8 mL/min/kg
[40]
  inhibition in vivo at 30 mg/kg: 34%
[41]
  solubility at 1.5 h: 84 µM (≈ 32.7 µg/mL)
